Results on 15 compounds are retold here after ChEMBL document CHEMBL1136371, “The design of 8,8-dimethyl[1,6]naphthyridines as potential anticonvulsant agents” (Bioorg Med Chem Lett, 2003).

As a reminder, the bioavailability is dose-corrected exposure relative to a reference, in per cent. A word on the clearance: it is the rate of elimination divided by the concentration. A low value points to a low capacity for elimination. Broadly, the ED50 is the dose that gives a 50% effect, or the effect in half of the subjects.

The species named for series [1] is Rattus norvegicus. Kind of series: Binding affinity at [3H]SB-204269 binding site expressed as pKi. In kind it is functional. The procedure, abridged: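 Radioligand binding with [3H]SB-204269, reported as pKi. All determinations run in triplicate.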
Series [2] deals with Rattus norvegicus. Kind of series: Anticonvulsant activity by using rat MEST test at 2 mg/kg p.o. 2 hr post-dose. In kind it is functional. Particulars: route oral. The gist of the method: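 Rat maximal electroshock seizure threshold (MEST) test. Oral dosing at 2 mg/kg, doses as free base; reference anticonvulsant given at 2.5 mg/kg p.o. Seizure threshold read 2 h post-dose as % increase versus vehicle-treated controls. Significance by Litchfield–Wilcoxon analysis.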

Series [3] can be described thus: Oral bioavailability. The settings on record: rat, in vivo. In kind it is ADME, organism-based. The procedure, abridged: (§1)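 Rat pharmacokinetics after iv and po administration. Oral bioavailability (Fpo) was measured with oral dosing at 2 mg/kg, and blood clearance (CLb) in mL/min/kg.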
Series [4] in a line: Plasma clearance was determined. The settings on record: rat. In kind it is ADME, organism-based.
Series [5] is filed under the species Rattus norvegicus. Kind of series: Compound tested for its ability to protect rat from hindlimb tonic seizures following a shock by using ALLFITrd quo. In kind it is functional. The procedure, abridged:
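Rat supraMES model. Oral doses of 1, 10 and 30 mg/kg. At 4 h post-dose, a single corneal-electrode shock of 180 mA lasting 0.3 s was given. Protection from hindlimb tonic seizures was scored against control, and ED50 was derived by ALLFIT fitting.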

Series [6] is described as follows: Oral bioavailability at the dose of 2 mg/kg in rat. The settings on record: in vivo. The series is classed as ADME, organism-based. The procedure, abridged: as §1
Series [7] can be described thus: Oral bioavailability in rat. In kind it is ADME, organism-based. Particulars: in vivo. The procedure, abridged:
as §1

Regarding `COc1ccc(C(=O)Nc2cnc3c(c2)CN(C)CC3(C)C)cc1F`, in the series filed under Rattus norvegicus [1], the “Log Ki” value is -7.3.
Still for that read-out and setting: the figure for `COc1ccc(C(=O)Nc2cnc3c(c2)CNCC3(C)C)cc1F` is -7.2.
`COc1ccc(C(=O)Nc2cnc3c(c2)CN(C)CC3(C)C)cc1C#N` returned an Increase in the series on Rattus norvegicus [2] of 110%. Further, in the series filed under Rattus norvegicus [1], the “Log Ki” value is given as -7.3.
Consider `COc1ccc(C(=O)Nc2cnc3c(c2)CN(C)CC3(C)C)cc1C(F)(F)F`, for which the Increase with Rattus norvegicus [2] came to 570%. In series [3], this compound showed a bioavailability of 20%. For the same compound, in the series listed under Rattus norvegicus [1], the “Log Ki” value was -8.8.
`COc1ccc(C(=O)Nc2cnc3c(c2)CNCC3(C)C)cc1Cl` displayed an Increase in the series with Rattus norvegicus [2] of 260%. The “Log Ki” value in the series listed under Rattus norvegicus [1] is recorded as -8.1.
Turning to `COc1ccc(C(=O)Nc2cnc3c(c2)CN(C)CC3(C)C)cc1Cl`, in the series with Rattus norvegicus [2], the Increase was 380%. In the series filed under Rattus norvegicus [1], the “Log Ki” value was -8.5.
For `CC(C)Oc1ccc(C(=O)Nc2cnc3c(c2)CNCC3(C)C)cc1C(F)(F)F`, the Increase with Rattus norvegicus [2] was 15%. In addition, the “Log Ki” value in the series listed under Rattus norvegicus [1] is recorded as -8.4.
In the series with Rattus norvegicus [2], `COc1ccc(C(=O)Nc2cnc3c(c2)CNCC3(C)C)cc1C(F)(F)F` yielded an Increase of 260%. In series [4], this compound returned a clearance of 30 mL/min/kg. The compound also yielded an ED50 in the series filed under Rattus norvegicus [5] of 3.9 mg/kg. In the series filed under Rattus norvegicus [1], the “Log Ki” value is recorded as -8.7. The compound also gave a bioavailability in series [6] above 50%.
The compound `CCOc1ccc(C(=O)Nc2cnc3c(c2)CNCC3(C)C)cc1C(F)(F)F` returned an Increase in the series on Rattus norvegicus [2] of 80%. Besides, the “Log Ki” value in the series filed under Rattus norvegicus [1] was -8.6.
On to `COc1ccc(C(=O)Nc2ccc3c(c2)CN(C)CC3)cc1C(F)(F)F`, for which the bioavailability in series [7] came to 2%. In addition, in the series listed under Rattus norvegicus [1], the “Log Ki” value is recorded as -8.9.
In turn, `CCOc1ccc(C(=O)Nc2cnc3c(c2)CN(C)CC3(C)C)cc1C(F)(F)F` gave an Increase in the series with Rattus norvegicus [2] of 310%. The “Log Ki” value in the series listed under Rattus norvegicus [1] is given as -8.5.
For `COc1ccc(C(=O)Nc2cnc3c(c2)CNCC3(C)C)cc1Br`, in that order: 260% and -8.7.
Regarding `CN1Cc2cc(NC(=O)c3ccccc3)cnc2C(C)(C)C1`, in the series on Rattus norvegicus [2], the Increase is 3%. In the series listed under Rattus norvegicus [1], the “Log Ki” value was -6.2.
On to `COc1ccc(C(=O)Nc2cnc3c(c2)CN(C)CC3(C)C)cc1Br`, for which the Increase with Rattus norvegicus [2] is reported as 210%. In the series filed under Rattus norvegicus [1], the “Log Ki” value was -8.6.
`CC(=O)c1ccc2c(c1)[C@H](NC(=O)c1ccc(F)cc1)[C@@H](O)C(C)(C)O2` [CARABERSAT]: the Increase with Rattus norvegicus [2] amounted to 120%. This compound returned an ED50 in the series filed under Rattus norvegicus [5] of 6.3 mg/kg.
